Assays:
[1] = Plasma concentration in Beagle dog at 1 mg/kg, iv after 24 hrs; format: ADME, organism-based, Canis lupus familiaris; parameters: dose 1 mg/kg, route intravenous
[2] = tested on: Rattus norvegicus; assay: Anabolic effect in castrated rat levator ani muscle assessed as reversal of ORX-induced atrophy at 1 mg/kg/day sc using osmotic pump after 14 days; format: functional; settings: route subcutaneous
Method in brief: (§1)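 Orchiectomized male rats received compound by subcutaneous osmotic pump for 14 days at 0.1-3 (mg/kg)/day. […] Levator ani and ventral prostate were weighed after 2 weeks and compared with sham-operated vehicle-treated controls, expressed as reversal of ORX-induced atrophy.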

[3] = Plasma concentration in Beagle dog at 1 mg/kg, iv after 6 hrs; format: ADME, organism-based, Canis lupus familiaris; parameters: dose 1 mg/kg, route intravenous
[4] = molecular target: T1, Androgen receptor (Mus musculus, UniProt P19091); assay: Agonist activity at androgen receptor in mouse NIH3T3 cells transiently transfected with beta-galactosidase reporter gene assessed as cellular transformation by R-SAT assay
T1 sequence (P19091 whole entry): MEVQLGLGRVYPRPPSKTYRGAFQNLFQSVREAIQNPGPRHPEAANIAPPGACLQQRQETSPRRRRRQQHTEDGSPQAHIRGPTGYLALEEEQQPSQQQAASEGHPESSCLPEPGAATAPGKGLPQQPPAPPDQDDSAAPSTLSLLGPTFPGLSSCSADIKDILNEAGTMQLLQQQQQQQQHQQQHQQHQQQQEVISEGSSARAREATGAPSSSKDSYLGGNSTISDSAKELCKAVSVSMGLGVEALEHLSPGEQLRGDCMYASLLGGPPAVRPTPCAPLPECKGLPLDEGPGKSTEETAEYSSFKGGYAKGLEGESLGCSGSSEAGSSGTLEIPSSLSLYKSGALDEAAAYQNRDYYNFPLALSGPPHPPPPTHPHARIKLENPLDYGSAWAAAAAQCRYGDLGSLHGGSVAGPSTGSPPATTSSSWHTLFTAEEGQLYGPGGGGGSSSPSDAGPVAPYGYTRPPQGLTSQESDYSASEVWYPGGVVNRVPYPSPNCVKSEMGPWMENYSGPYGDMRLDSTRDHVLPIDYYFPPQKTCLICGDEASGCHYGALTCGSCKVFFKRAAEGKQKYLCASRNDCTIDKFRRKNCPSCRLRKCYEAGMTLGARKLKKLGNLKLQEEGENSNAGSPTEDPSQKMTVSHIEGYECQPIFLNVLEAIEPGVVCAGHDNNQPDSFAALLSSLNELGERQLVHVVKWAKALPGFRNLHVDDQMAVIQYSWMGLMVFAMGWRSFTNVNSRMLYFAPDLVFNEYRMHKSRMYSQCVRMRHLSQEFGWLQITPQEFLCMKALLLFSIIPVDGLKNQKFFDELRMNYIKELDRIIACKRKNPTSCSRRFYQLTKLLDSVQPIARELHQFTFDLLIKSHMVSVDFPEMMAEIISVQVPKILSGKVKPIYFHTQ

[5] = Plasma concentration in Beagle dog at 1 mg/kg, iv after 4 hrs; format: ADME, organism-based, Canis lupus familiaris; parameters: dose 1 mg/kg, route intravenous
[6] = Oral bioavailability in rat; format: ADME, organism-based; settings: in vivo
[7] = Plasma concentration in Beagle dog at 1 mg/kg, iv after 2 hrs; format: ADME, organism-based, Canis lupus familiaris; parameters: dose 1 mg/kg, route intravenous
[8] = Metabolic stability in human hepatocyte assessed as half life; format: ADME, cell-based, Liver; settings: hepatocytes
[9] = Plasma concentration in Sprague-Dawley rat at 1 mg/kg, iv after 30 mins; format: ADME, organism-based; parameters: dose 1 mg/kg, route intravenous
[10] = AUC (0 to infinity) in Beagle […] at 10 mg/kg, po; format: ADME, organism-based, Canis lupus familiaris; parameters: time infinity, dose 10 mg/kg, route oral; settings: plasma
[11] = Oral bioavailability in Sprague-Dawley rat at 10 mg/kg, po; format: ADME, organism-based; settings: in vivo
[12] = Oral bioavailability in dog; format: ADME, organism-based, Canis lupus familiaris; settings: in vivo
[13] = Plasma concentration in Sprague-Dawley rat at 1 mg/kg, iv after 480 mins; format: ADME, organism-based; parameters: dose 1 mg/kg, route intravenous
[14] = Plasma concentration in Beagle dog at 10 mg/kg, po after 8 hrs; format: ADME, organism-based, Canis lupus familiaris; parameters: dose 10 mg/kg, route oral
[15] = Plasma concentration in Beagle dog at 10 mg/kg, po after 2 hrs; format: ADME, organism-based, Canis lupus familiaris; parameters: dose 10 mg/kg, route oral
[16] = Plasma concentration in Beagle dog at 10 mg/kg, po after 6 hrs; format: ADME, organism-based, Canis lupus familiaris; parameters: dose 10 mg/kg, route oral
[17] = Plasma concentration in Beagle dog at 1 mg/kg, iv after 8 hrs; format: ADME, organism-based, Canis lupus familiaris; parameters: dose 1 mg/kg, route intravenous
[18] = molecular target: T2, Androgen receptor (Homo sapiens, UniProt P10275); assay: Agonist activity at androgen receptor in human MDA-KB2 cells transfected with MMTV linked luciferase assessed as transcriptional activation by luciferase reporter gene assay
T2 sequence (P10275 whole entry): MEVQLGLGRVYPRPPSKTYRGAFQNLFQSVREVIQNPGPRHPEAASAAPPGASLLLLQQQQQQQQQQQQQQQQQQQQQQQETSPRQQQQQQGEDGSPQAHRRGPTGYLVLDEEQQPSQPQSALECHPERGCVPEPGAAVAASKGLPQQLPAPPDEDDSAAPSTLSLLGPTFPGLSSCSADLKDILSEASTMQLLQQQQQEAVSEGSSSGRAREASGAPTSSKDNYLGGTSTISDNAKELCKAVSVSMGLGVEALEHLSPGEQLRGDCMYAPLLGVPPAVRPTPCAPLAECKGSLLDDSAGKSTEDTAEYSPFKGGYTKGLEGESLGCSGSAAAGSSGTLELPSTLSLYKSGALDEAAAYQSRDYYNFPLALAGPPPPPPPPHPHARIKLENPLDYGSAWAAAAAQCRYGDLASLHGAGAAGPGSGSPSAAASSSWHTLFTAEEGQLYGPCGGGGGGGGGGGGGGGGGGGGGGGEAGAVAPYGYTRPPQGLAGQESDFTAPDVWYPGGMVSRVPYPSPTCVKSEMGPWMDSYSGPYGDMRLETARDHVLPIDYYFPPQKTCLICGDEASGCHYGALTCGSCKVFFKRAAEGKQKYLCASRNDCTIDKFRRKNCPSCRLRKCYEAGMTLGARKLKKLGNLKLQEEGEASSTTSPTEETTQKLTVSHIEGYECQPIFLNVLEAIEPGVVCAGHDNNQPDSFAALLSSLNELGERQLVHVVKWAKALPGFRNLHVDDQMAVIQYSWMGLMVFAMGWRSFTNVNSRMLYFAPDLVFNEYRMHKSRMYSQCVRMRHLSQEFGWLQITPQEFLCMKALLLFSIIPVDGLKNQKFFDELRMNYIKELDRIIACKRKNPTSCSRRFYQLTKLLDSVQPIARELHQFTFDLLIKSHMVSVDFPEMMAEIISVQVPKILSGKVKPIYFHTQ

[19] = Clearance in Sprague-Dawley rat at 1 mg/kg, iv; format: ADME, organism-based; parameters: dose 1 mg/kg, route intravenous; settings: in vivo
[20] = Plasma concentration in Sprague-Dawley rat at 10 mg/kg, po after 30 mins; format: ADME, organism-based; parameters: dose 10 mg/kg, route oral
[21] = Cmax in Sprague-Dawley rat at 10 mg/kg, po; format: ADME, organism-based; parameters: dose 10 mg/kg, route oral; settings: in vivo
[22] = Plasma concentration in Sprague-Dawley rat at 10 mg/kg, po after 240 mins; format: ADME, organism-based; parameters: dose 10 mg/kg, route oral
[23] = Half life in Sprague-Dawley rat at 1 mg/kg, iv; format: ADME, organism-based; parameters: dose 1 mg/kg, route intravenous; settings: in vivo
[24] = tested on: Rattus norvegicus; assay: Androgenic effect in castrated rat prostate assessed as reversal at 0.3 to 3 mg/kg/day sc using osmotic pump after 14 days; format: functional, Prostate gland; settings: route subcutaneous; method in brief: as §1
[25] = Oral bioavailability in Beagle […] at 10 mg/kg, po; format: ADME, organism-based, Canis lupus familiaris; settings: in vivo
[26] = AUC (8 hrs) in Sprague-Dawley rat at 1 mg/kg, iv; format: ADME, organism-based; parameters: time < 8 hr, dose 1 mg/kg, route intravenous; settings: plasma
[27] = Plasma concentration in Beagle dog at 1 mg/kg, iv after 0.08 hrs; format: ADME, organism-based, Canis lupus familiaris; parameters: dose 1 mg/kg, route intravenous

SMILES: Cc1c(N2[C@@H]3CC[C@H]2C[C@@](C)(O)C3)ccc(C#N)c1Cl
- concentration at 24 h [1]: 0.3 ng/mL
- Activity [2]: 67%
- concentration at 6 h [3]: 9.5 ng/mL
- EC50 [4]: 1000 pM
- concentration at 4 h [5]: 18.5 ng/mL
- bioavailability [6]: 38%
- concentration at 2 h [7]: 49.5 ng/mL
- half-life [8]: 5 h
- concentration at 0.5 h [9]: 234 ng/mL
- AUC(0-inf) [10]: 2210 ng·h/mL
- bioavailability [11]: 38%
- bioavailability [12]: 56%
- concentration at 8 h [13]: 14.9 ng/mL
- concentration at 8 h [14]: 60.6 ng/mL
- concentration at 2 h [15]: 270 ng/mL
- concentration at 6 h [16]: 104 ng/mL
- concentration at 8 h [17]: 5.5 ng/mL
- EC50 [18]: 251 pM
- clearance [19]: 24.4 mL/min/kg
- concentration at 0.5 h [20]: 314 ng/mL
- Cmax [21]: 421 ng/mL
- concentration at 4 h [22]: 353 ng/mL
- half-life [23]: 2.46 h
- Activity [24]: 21%
- bioavailability [25]: 56%
- AUC at 8 h [26]: 631 ng·h/mL
- concentration at 0.08 h [27]: 357 ng/mL
